According to ChEMBL document CHEMBL1156223, “Hydroxy cycloalkyl fused pyridone carboxylic acid M(1) positive allosteric modulators” (Bioorg Med Chem Lett, 2010):
Activity calls are given as the source filed them. The calls are words filed in the database; no cut-off is given here.

Columns and labels:
[1] = target: T1, Muscarinic acetylcholine receptor M1 (Homo sapiens) (UniProt P11229); test: Agonist activity at human muscarinic M1 receptor expressed in CHO cells assessed as inflection point for increase of EC20 of acetylcholine-induced calcium mobilization by FLIPR assay; format: functional, cell-based
T1 sequence (whole entry): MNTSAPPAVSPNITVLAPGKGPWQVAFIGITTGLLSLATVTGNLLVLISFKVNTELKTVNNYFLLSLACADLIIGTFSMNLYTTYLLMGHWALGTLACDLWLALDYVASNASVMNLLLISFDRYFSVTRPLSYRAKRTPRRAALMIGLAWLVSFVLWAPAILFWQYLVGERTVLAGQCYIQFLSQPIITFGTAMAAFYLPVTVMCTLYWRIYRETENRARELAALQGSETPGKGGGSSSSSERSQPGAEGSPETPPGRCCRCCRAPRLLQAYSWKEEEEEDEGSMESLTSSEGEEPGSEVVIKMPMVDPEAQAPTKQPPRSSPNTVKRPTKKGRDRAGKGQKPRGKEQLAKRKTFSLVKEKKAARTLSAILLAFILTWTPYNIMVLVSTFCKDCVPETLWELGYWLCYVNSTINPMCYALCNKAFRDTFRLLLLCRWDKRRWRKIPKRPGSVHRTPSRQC
How it was run: (§1)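 Potency given as inflection point (IP); percent max is the response to compound plus EC20 acetylcholine relative to the maximal acetylcholine effect. Values averaged from at least two experiments; interassay variability ±30% for IP.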

[2] = target: T1, Muscarinic acetylcholine receptor M1 (Homo sapiens); test: Agonist activity at human muscarinic M1 receptor expressed in CHO cells assessed as increase in EC20 of concentration acetylcholine-induced calcium mobilization by FLIPR assay relative to acetylcholine; format: functional, cell-based; how it was run: as §1
[3] = Ratio of drug levell in brain to plasma in Sprague-Dawley rat at 10 mg/kg, po
Brain = test: Drug level in Sprague-Dawley rat brain at 10 mg/kg, po; conditions: read-out: Drug uptake, in vivo
[4] = Apparent permeability of the compound; conditions: not told
Cerebrospinal fluid = test: Drug level in Sprague-Dawley rat CSF at 10 mg/kg, po; conditions: read-out: Drug uptake, in vivo
Plasma = test: Drug levell in Sprague-Dawley rat plasma at 10 mg/kg, po; conditions: read-out: Cp, in vivo
Mus musculus = test: Inhibition of scopolamine-induced memory impairment in ip dosed mouse relative to control; format: functional, organism-based
How it was run: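 Mouse contextual fear conditioning (episodic memory model): scopolamine given before exposure to a novel environment to block the new association. Test compound dosed ip at three doses; reversal judged against scopolamine-alone mice. Plasma levels sampled at the 3 mpk dose.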

| SMILES | Activity [1] | Activity [2] | also measured |
| --- | --- | --- | --- |
| COc1ccc(-c2ccc(Cn3cc(C(=O)O)c(=O)c4c3CCCC4O)cc2)cn1 (stereo not drawn) | 320 nM | – | – |
| O=C(O)c1cn(Cc2ccc(-c3ccccc3)cc2)c2c(c1=O)C(=O)CCC2 | 800 nM | 94% | – |
| O=C(O)c1cn(Cc2ccc(-c3ccsc3)cc2)c2c(c1=O)C(O)CCC2 (stereo not drawn) | 2640 nM | – | – |
| COc1ccccc1-c1ccc(Cn2cc(C(=O)O)c(=O)c3c2CCCC3O)cc1 (stereo not drawn) | 3100 nM | – | – |
| O=C(O)c1cn(Cc2ccc(-c3ccccc3)cc2)c2c(c1=O)CCCC2=O | 4890 nM | 70% | – |
| O=C(O)c1cn(Cc2ccc(-c3ccoc3)cc2)c2c(c1=O)C(O)CCC2 (stereo not drawn) | 750 nM | – | – |
| CN(C)c1ccc(-c2ccc(Cn3cc(C(=O)O)c(=O)c4c3CCCC4O)cc2)cn1 (stereo not drawn) | 1100 nM | – | – |
| O=C(O)c1cn(Cc2ccc(-c3ccccc3)cc2)c2c(c1=O)CCCC2O (stereo not drawn) | 8190 nM | 59% | – |
| O=C(O)c1cn(Cc2ccc(-c3ccc(Cl)cc3)cc2)c2c(c1=O)C(O)CCC2 (stereo not drawn) | 340 nM | – | – |
| COc1ccc(-c2ccc(Cn3cc(C(=O)O)c(=O)c4c3CCCC4O)cc2)cc1 (stereo not drawn) | 1390 nM | – | – |
| O=C(O)c1cn(Cc2ccc(-n3ccnc3)cc2)c2c(c1=O)C(O)CCC2 (stereo not drawn) | 2500 nM | – | – |
| Cn1cc(-c2ccc(Cn3cc(C(=O)O)c(=O)c4c3CCCC4O)cc2)cn1 (stereo not drawn) | 908 nM | – | Kp [3]: 0.01; concentration (Brain): 368 nM; Papp [4]: 19 ×10⁻⁶ cm/s; concentration (Cerebrospinal fluid): 110 nM; concentration (Plasma): 26.7 µM |
| O=C(O)c1cn(Cc2ccc(-c3cccc(Cl)c3)cc2)c2c(c1=O)C(O)CCC2 (stereo not drawn) | 340 nM | – | – |
| Nc1ccc(-c2ccc(Cn3cc(C(=O)O)c(=O)c4c3CCCC4O)cc2)cn1 (stereo not drawn) | 2420 nM | – | – |
| O=C(O)c1cn(Cc2ccc(-n3cccn3)cc2)c2c(c1=O)C(O)CCC2 (stereo not drawn) | 1370 nM | – | – |
| O=C(O)c1cn(Cc2ccc(-c3ccc(F)nc3)cc2)c2c(c1=O)C(O)CCC2 (stereo not drawn) | 14800 nM | – | – |
| COC1CCCc2c1c(=O)c(C(=O)O)cn2Cc1ccc(-c2ccccc2)cc1 (stereo not drawn) | 1100 nM | 90% | – |
| O=C(O)c1cn(Cc2ccc(-c3ccccc3Cl)cc2)c2c(c1=O)C(O)CCC2 (stereo not drawn) | 1400 nM | – | – |
| O=C(O)c1cn(Cc2ccc(-c3ccc(F)cc3)cn2)c2c(c1=O)C(O)CCC2 (stereo not drawn) | 1100 nM | – | – |
| Nc1cccc(-c2ccc(Cn3cc(C(=O)O)c(=O)c4c3CCCC4O)nc2)c1 (stereo not drawn) | 420 nM | – | – |
| O=C(O)c1cn(Cc2ccc(-c3ccccc3)cc2)c2c(c1=O)CCC2 | 810 nM | 99% | – |
| O=C(O)c1cn(Cc2ccc(-c3ccccc3)cc2)c2c(c1=O)CCCC2 | 751 nM | 91% | – |
| COc1cccc(-c2ccc(Cn3cc(C(=O)O)c(=O)c4c3CCCC4O)cc2)c1 (stereo not drawn) | 410 nM | – | – |
| O=C(O)c1cn(Cc2ccc(-c3ccccc3)cc2)c2c(c1=O)C(O)CCC2 (stereo not drawn) | – | 99% | inhibition (Mus musculus): Active |
| O=C(O)c1cn(Cc2ccc(-c3ccccc3)cc2)c2ccccc2c1=O | 212 nM | 92% | – |
